Assay [1] relates to PC-3. Description: Antiproliferative activity against human PC3 cells assessed as cell growth inhibition at 10 uM after 72 hrs by MTS assay. Type of assay: functional. Conditions: PC-3, 72 h, read-out: GI. Put shortly: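 PC3 cells kept in RPMI 1640 plus 10% FCS (37 °C, 5% CO2) and plated at 2500 per well. Compound added 24 h later at 10 µM in DMSO (1% final), 72 h exposure, vehicle controls. MTS read at 490 nm; percent inhibition of proliferation.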
In general terms: Formazan colour is commonly taken as a measure of viable cells.

Assay [2] addresses Serine/threonine-protein kinase pim-2 (Homo sapiens) (UniProt Q9P1W9). Description: Inhibition of human PIM2 assessed as residual activity using RSRHSSYPAGT as substrate at 10 uM after 30 mins.
For assay [3], the target named is T1, Serine/threonine-protein kinase pim-3 (Homo sapiens, UniProt Q86V86). Kind of assay: Inhibition of human PIM3 assessed as residual activity using RSRHSSYPAGT as substrate at 10 uM after 30 mins.
Assay [4] concerns LNCaP. Kind of assay: Antiproliferative activity against human LNCAP cells assessed as cell growth inhibition at 10 uM after 72 hrs by MTS assay. It is filed as functional. Conditions: read-out: GI. Put shortly: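 LNCaP cells grown in RPMI 1640 with 10% FCS at 37 °C, 5% CO2, seeded at 5000 per well. After 24 h, compound in DMSO (1% final) added at 10 µM for 72 h; DMSO controls. Viable cells by MTS absorbance at 490 nm; percent proliferation inhibition.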

Assay [5] has as its target T1, Serine/threonine-protein kinase pim-3. Description: Inhibition of human PIM3 assessed as residual activity using RSRHSSYPAGT as substrate at 1 uM after 30 mins.
In assay [6] the target is T2, Serine/threonine-protein kinase pim-1 (Homo sapiens, UniProt P11309). Kind of assay: Inhibition of human PIM1 assessed as residual activity using RSRHSSYPAGT as substrate at 1 uM after 30 mins.
Target sequence in this assay (P11309 whole entry, looked up): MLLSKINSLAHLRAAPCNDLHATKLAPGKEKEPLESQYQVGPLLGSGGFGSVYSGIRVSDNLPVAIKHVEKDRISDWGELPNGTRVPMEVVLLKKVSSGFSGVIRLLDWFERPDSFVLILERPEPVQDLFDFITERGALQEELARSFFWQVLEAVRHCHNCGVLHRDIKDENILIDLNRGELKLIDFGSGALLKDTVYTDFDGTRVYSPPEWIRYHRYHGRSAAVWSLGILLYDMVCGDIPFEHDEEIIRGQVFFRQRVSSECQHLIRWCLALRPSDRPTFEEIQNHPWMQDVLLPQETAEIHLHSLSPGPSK
Assay [7] addresses Serine/threonine-protein kinase pim-2 (Homo sapiens) (UniProt Q9P1W9). Description: Inhibition of human PIM2 assessed as residual activity using RSRHSSYPAGT as substrate at 1 uM after 30 mins.
Assay [8] deals with T2, Serine/threonine-protein kinase pim-1. Description: Inhibition of human PIM1 assessed as residual activity using RSRHSSYPAGT as substrate at 10 uM after 30 mins.
Target sequence in this assay (P11309 whole entry, looked up): as above
Assay [9] has the same target. Description: Inhibition of human PIM1 using RSRHSSYPAGT as substrate after 30 mins.
Target sequence in this assay (P11309 whole entry): as the sequence (P11309 whole entry, looked up) above
Assay [10] addresses T1, Serine/threonine-protein kinase pim-3. Description: Inhibition of human PIM3 using RSRHSSYPAGT as substrate after 30 mins.
In assay [11] the test system is PC-3. Kind of assay: Antiproliferative activity against human PC3 cells assessed as cell growth inhibition after 72 hrs by MTS assay. It is filed as functional, cell-based. Conditions: PC-3, 72 h.

Sequence of Serine/threonine-protein kinase pim-2 (Homo sapiens) (Q9P1W9 whole entry, looked up): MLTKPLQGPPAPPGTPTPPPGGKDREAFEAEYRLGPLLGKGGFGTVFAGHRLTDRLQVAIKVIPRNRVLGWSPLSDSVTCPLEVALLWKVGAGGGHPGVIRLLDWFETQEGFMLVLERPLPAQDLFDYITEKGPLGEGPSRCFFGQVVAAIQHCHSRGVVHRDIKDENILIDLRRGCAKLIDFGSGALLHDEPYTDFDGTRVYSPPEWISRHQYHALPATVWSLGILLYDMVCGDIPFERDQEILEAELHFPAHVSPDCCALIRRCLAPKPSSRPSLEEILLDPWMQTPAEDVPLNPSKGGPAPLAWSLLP

Regarding `Nc1cc2cn[nH]c2c2c1[nH]c1ccccc12`, the inhibition of growth at 10 µM in assay [1] worked out at 31%; in assay [4], 28%. The Activity was 78% in [2]; 20% in assay [3]; 63% in assay [5]; 98% in assay [6]; 116% in assay [7]; 54% in assay [8].

Usually IC50 stands for the concentration that gives 50% inhibition. As for `O=[N+]([O-])c1cc2n[nH]cc2c2c1[nH]c1ccccc12`, the IC50 in assay [9] amounted to 40 nM; in assay [10] it was 100 nM.

Take `Nc1cc2[nH]ncc2c2c1[nH]c1ccccc12`: the inhibition of growth at 10 µM in assay [1] and in assay [4] was 56% each time. Further, the Activity came out at 71% in [2]; 20% in [3]; 66% in [5]; 61% in assay [6]; 96% in [7]; 16% in assay [8].

Turning to `COc1ccc2[nH]c3c([N+](=O)[O-])cc4c[nH]nc4c3c2c1`, the figures for the IC50 in assay [9] and in assay [10] were 220 nM and 110 nM, respectively.

Turning to `COc1ccc2[nH]c3c([N+](=O)[O-])cc4cn[nH]c4c3c2c1`, the inhibition of growth at 10 µM is 29% in assay [1] and 19% in assay [4]. The Activity in assay [2] came to 72%; in assay [3] it was 23%; in assay [5], 28%; in assay [6], 41%; in [7] it was 77%; in assay [8] it was 39%.

`COc1ccc2[nH]c3c([N+](=O)[O-])cc4n[nH]cc4c3c2c1`: the half-inhibitory concentration (IC50) in assay [9] stood at 150 nM; in assay [10], 110 nM.

In the case of `Nc1cc2[nH]ncc2c2c1[nH]c1ccc(Cl)cc12`, the inhibition of growth at 10 µM in assay [1] was found to be 45%; in assay [4], 27%. Also, the Activity in assay [2] was 34%; in assay [3] it was 7%; in [5], 28%; in assay [6], 45%; in assay [7] it was 107%; in [8], 8%. Besides, the values for the half-inhibitory concentration (IC50) in [9] and in [10] were 1100 nM and 110 nM, respectively.

`COc1ccc2[nH]c3c(N)cc4n[nH]cc4c3c2c1` yielded an IC50 in assay [10] of 600 nM.

Turning to `O=[N+]([O-])c1cc2cn[nH]c2c2c1[nH]c1ccc(Cl)cc12`, the results for the inhibition of growth at 10 µM in assay [1] and in assay [4] were 51% and 28%, respectively. Further, the Activity was 93% in assay [2]; 38% in assay [3]; 50% in assay [5]; 69% in assay [6]; 90% in assay [7]; 60% in assay [8]. Also, in [10], the IC50 is 90 nM.

As for `O=[N+]([O-])c1cc2[nH]ncc2c2c1[nH]c1ccccc12`, the inhibition of growth at 10 µM in assay [1] was 85%; in assay [4], 38%. Moreover, the Activity amounted to 38% in [2]; 17% in [3]; 28% in [5]; 14% in assay [6]; 49% in assay [7]; 15% in assay [8]. Further, in assay [11], the IC50 came to 3000 nM.

As to `O=[N+]([O-])c1cc2[nH]ncc2c2c1[nH]c1ccc(Cl)cc12`, the inhibition of growth at 10 µM in assay [1] amounted to 50%; in [4], 0%. Also, the Activity was found to be 54% in assay [2]; 19% in assay [3]; 26% in assay [5]; 48% in [6]; 57% in assay [7]; 39% in [8]. Besides, the IC50 in assay [9] turned out to be 200 nM; in assay [10], 230 nM.

For `O=[N+]([O-])c1cc2c[nH]nc2c2c1[nH]c1ccccc12`, the values for the IC50 in assay [9] and in assay [10] were 400 nM and 210 nM, respectively.

For the molecule `O=[N+]([O-])c1cc2cn[nH]c2c2c1[nH]c1ccccc12`, the inhibition of growth at 10 µM in [1] was determined as 59%; in [4], 45%. In addition, the Activity in [2] stood at 46%; in assay [3] it was 16%; in assay [5], 22%; in assay [6], 44%; in assay [7], 76%; in assay [8] it was 26%.

With `Nc1cc2cn[nH]c2c2c1[nH]c1ccc(Cl)cc12`, the inhibition of growth at 10 µM in assay [1] came out at 43%; in assay [4], 35%. Moreover, the Activity was 79% in [2]; 14% in [3]; 55% in assay [5]; 85% in assay [6]; 115% in assay [7]; 29% in assay [8].

Consider `COc1ccc2[nH]c3c(N)cc4[nH]ncc4c3c2c1`, for which the values for the inhibition of growth at 10 µM in [1] and in assay [4] were 46% and 39%, respectively. Besides, the Activity in assay [2] stood at 54%; in assay [3], 16%; in [5], 51%; in [6] it was 70%; in assay [7], 123%; in assay [8] it was 23%.

Take `COc1ccc2[nH]c3c(N)cc4cn[nH]c4c3c2c1`: the inhibition of growth at 10 µM in [1] was found to be 28%; in assay [4], 8%. Moreover, the Activity in assay [2] was 70%; in assay [3], 14%; in assay [5], 46%; in assay [6] it was 93%; in [7], 120%; in [8], 43%. The half-maximal inhibitory concentration (IC50) in assay [10] stood at 700 nM.

Consider `COc1ccc2[nH]c3c([N+](=O)[O-])cc4[nH]ncc4c3c2c1`, for which the inhibition of growth at 10 µM in [1] is 74%; in [4], 27%. The Activity in assay [2] is 35%; in assay [3], 11%; in assay [5], 21%; in assay [6] it was 29%; in assay [7], 54%; in [8], 13%. In [11], the IC50 was found to be 2300 nM.

The values above are taken from ChEMBL document CHEMBL2396576, “Identification of 1,6-dihydropyrazolo[4,3-c]carbazoles and 3,6-dihydropyrazolo[3,4-c]carbazoles as new Pim kinase inhibitors” (Bioorg Med Chem, 2013).
